{
  "source": "PubChem BioAssay AID463141",
  "about": "(The Scripps Research Institute Molecular Screening Center, 2010)",
  "note": "Hit rate of the full screen: of about 330,000 compounds, about 350 (0.11%) were called active. Many of the other results were omitted from the sample, so actives are more common in it than they were. Values without a mark were called inactive.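 How the source made its calls: active means activation above the mean of all tested compounds plus 3 SD (cut at about 21% in these data); inactive means the rest.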",
  "data": [
    {"target": "Caspase-3 (Homo sapiens) (UniProt P42574)", "sequence (P42574 whole entry D9A/D28A/D175A)": "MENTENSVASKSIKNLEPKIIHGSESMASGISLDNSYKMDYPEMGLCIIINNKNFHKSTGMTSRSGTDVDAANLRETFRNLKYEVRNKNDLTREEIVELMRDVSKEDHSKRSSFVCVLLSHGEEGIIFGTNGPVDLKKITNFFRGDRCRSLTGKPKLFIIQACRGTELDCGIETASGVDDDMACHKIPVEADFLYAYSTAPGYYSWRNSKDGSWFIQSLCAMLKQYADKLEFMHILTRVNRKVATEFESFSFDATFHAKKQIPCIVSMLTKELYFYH", "test": "procaspase-3 enzyme activation – biochemical, absorbance, PC-3 D3A mutant, single concentration, primary screen (AID 463141);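 further: 0% = DMSO alone and 100% = DMSO wells spiked with extra 5 µM PC-3 D3A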", "conditions": "recombinant procaspase-3 D3A, Ac-DEVD-pNA absorbance 405 nm; at 8.5 µM; active compounds read high", "summary_of_the_method": "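Test system: Procaspase-3 D3A mutant; medium: Zinc-free HEPES/NaCl buffer with 0.01% Triton X-100 at pH 7.4; reagent: DEVD-pNA substrate; doses: one concentration, 8.5 µM nominal, 0.8% DMSO; times: 1 h preincubation plus 2 h reaction at 25 °C; signal: Epi-absorbance at 405 nm of released p-nitroaniline, 0 and 120 min; replicates: singlicate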", "values": [
      {"smiles": "Cc1ccc(-c2nnc(Nc3ccc(C(=O)N(C)C)cc3)c3ccccc23)cc1S(N)(=O)=O", "activation": "6.07%"},
      {"smiles": "Oc1ccccc1C1=NN(c2ccccc2)C(c2ccccc2)C1", "note": "(configuration not stated)", "activation": "32.8% (active)"},
      {"smiles": "Cc1nnc(SCC(=O)Nc2ncc3c(n2)CC(C)(C)CC3=O)s1", "activation": "-5.45%"},
      {"smiles": "CN1CCN(CCCNC(=O)c2ccc(/C=C3\\Oc4ccccc4N(Cc4ccc(Cl)cc4)C3=O)cc2)CC1", "activation": "38.4% (active)"},
      {"smiles": "COc1ccc(CCNC(=O)COC(=O)c2cc(=O)c3ccccc3o2)cc1", "activation": "-1.38%"},
      {"smiles": "CC(=O)c1ccc(NC(=O)C(C)N(C)CC(=O)Nc2ccccc2Cl)cc1", "note": "(configuration not stated)", "activation": "-3.65%"},
      {"smiles": "Cc1c(S(=O)(=O)N2CC(C)CC(C)C2)c(=O)n(C)c(=O)n1C", "note": "(configuration not stated)", "activation": "-6.15%"},
      {"smiles": "COCCn1c(SCC(=O)Nc2nc(C)cs2)nnc1C(C)C", "activation": "2.76%"},
      {"smiles": "N#Cc1c(NCCO)ccc([N+](=O)[O-])c1NCCO", "activation": "3.1%"},
      {"smiles": "CCOC(=O)CCC(=O)OCC(=O)NC(C)C1CC2CCC1C2", "note": "(configuration not stated)", "activation": "2.01%"},
      {"smiles": "NC[C@H](Cc1ccccc1)NCCc1cc(C(F)(F)F)cc(C(F)(F)F)c1", "activation": "-5.68%"},
      {"smiles": "COc1ccccc1N1CCN(C(=O)c2cn(-c3ccccc3)nc2-c2cccnc2)CC1", "activation": "-2.98%"},
      {"smiles": "CC(OC(=O)c1ccc2noc(-c3ccccc3)c2c1)C(N)=O", "note": "(configuration not stated)", "activation": "-2.76%"},
      {"smiles": "CN(CCc1ccccn1)C(=O)c1ccc(OC2CCN(CCc3ccccc3)CC2)cc1", "activation": "-3.49%"},
      {"smiles": "COc1ccc(C)cc1Nc1nc(C)nc2c1oc1ccccc12", "activation": "4.37%"},
      {"smiles": "O=C(NCc1cccnc1)Nc1cccc(NC(=O)NCc2cccnc2)c1F", "activation": "2.89%"},
      {"smiles": "O=C(CCN1CCN(C/C=C/c2ccccc2)CC1)Nc1ccccc1Cl", "activation": "8.05%"},
      {"smiles": "O=C(Cn1nc(C(=O)O)c2ccccc2c1=O)Nc1ccc(F)cc1", "activation": "2.68%"},
      {"smiles": "Cc1cccc(NC(=O)c2cccc(C(=O)Nc3cccc(C)c3C)n2)c1C", "activation": "-5.05%"},
      {"smiles": "Cc1ccc(Cl)cc1NC(=O)C1CCN(S(C)(=O)=O)CC1", "activation": "-5.8%"},
      {"smiles": "COc1ccc(C)cc1NC(=O)NCc1ccccn1", "activation": "-10.4%"},
      {"smiles": "COC(=O)c1cnc(Nc2cc(C)ccc2OC)c2ccccc12", "activation": "35.2% (active)"},
      {"smiles": "O=C(CN1CCC(O)(c2cccc(C(F)(F)F)c2)CC1)NCCc1ccccc1", "activation": "2.72%"},
      {"smiles": "COc1ccc(OC)c(Nc2nc3ccccc3n3cnnc23)c1", "activation": "-2.95%"},
      {"smiles": "Cc1ccc(C(=O)N2CCCC(c3ccccc3)=N2)cc1", "activation": "3.86%"},
      {"smiles": "COC(=O)c1sc(N)c(C(=O)OC)c1COC(=O)CNS(=O)(=O)c1ccc(C)cc1", "activation": "3.17%"},
      {"smiles": "CC1CCN(C(=S)NC2CC3CCC2C3)CC1", "note": "(configuration not stated)", "activation": "-7.41%"},
      {"smiles": "O=C(CCNS(=O)(=O)c1ccccc1C(F)(F)F)NCc1ccc2c(c1)OCO2", "activation": "32.1% (active)"},
      {"smiles": "COC(CCN(C)C)(c1ccccc1)c1ccccc1", "activation": "-2.83%"},
      {"smiles": "CSc1ccc(/C=C/C(=O)NC23CC4CC(CC(C4)C2)C3)cc1", "activation": "2.05%"},
      {"smiles": "COc1ccc(CN2CCN(C(=O)CCC(=O)Nc3nnc(C(C)C)s3)CC2)cc1F", "activation": "-6.44%"},
      {"smiles": "CN1CCN(CCNC(=O)Nc2ccccc2[N+](=O)[O-])CC1", "activation": "4.28%"},
      {"smiles": "COc1ccc(NS(=O)(=O)c2ccc(C)c(C(=O)N(C)Cc3ccc(OC)cc3OC)c2)cc1", "activation": "10.5%"},
      {"smiles": "COc1ccc2nc(Nc3nc4ccc(NC(C)=O)cc4s3)sc2c1", "activation": "28.4% (active)"},
      {"smiles": "COc1ccc2[nH]c3c(c2c1)CCN1C(=O)C(CC(=O)NCCc2ccccn2)C[C@H](C(=O)N2CCOCC2)[C@@]31C", "note": "(some centres not stated)", "activation": "0.02%"},
      {"smiles": "O=[N+]([O-])c1ccc(C=Nc2ccc(Cl)cc2Cl)s1", "activation": "6.25%"},
      {"smiles": "COc1cccc(C(=O)OCc2cc(=O)oc3c(C)c(C)ccc23)c1OC", "activation": "1.33%"},
      {"smiles": "COc1cccc(-c2cc3nc4c(c(N5CCC6(CC5)OCCO6)n3n2)CCCC4)c1", "activation": "5.55%"},
      {"smiles": "O=C(Nc1ccccc1-c1nnn(CC(=O)N2CCCc3ccccc32)n1)c1cccc(Cl)c1", "activation": "0.94%"},
      {"smiles": "O=C(c1ccc(N2CCOCC2)c([N+](=O)[O-])c1)N1CCN(S(=O)(=O)c2cccs2)CC1", "activation": "-3.64%"},
      {"smiles": "C=CCNc1nc(Nc2ccc(Cl)cc2)nc(OC)n1", "activation": "3.18%"},
      {"smiles": "COc1cc(CN2CCN(Cc3ccc(C)cc3)CC2)c([N+](=O)[O-])cc1OC", "activation": "8.01%"},
      {"smiles": "COc1cc(/C=C/C(=O)OCC(=O)Nc2cccc(Oc3ccccc3)c2)ccc1O", "activation": "-1.86%"},
      {"smiles": "COc1cc(N=Cc2c(O)c3ccccc3oc2=O)c(OC)cc1Cl", "activation": "3.99%"},
      {"smiles": "CN(C)C(=O)N=NC(=O)N(C)C", "activation": "-12.2%"},
      {"smiles": "CCOc1ccc2nc(NCCNS(=O)(=O)c3ccccc3)c(C#N)cc2c1", "activation": "27.3% (active)"},
      {"smiles": "COc1ccccc1N1CCN(C(=O)c2ccc(S(=O)(=O)N3CCCCC3)cc2)CC1", "activation": "-4.47%"},
      {"smiles": "O=C(CCNS(=O)(=O)c1ccccc1C(F)(F)F)Nc1ccncc1", "activation": "1.72%"},
      {"smiles": "CCOC(=O)C1=CN(Cc2ccc(Br)cc2)S(=O)(=O)NC1C", "note": "(configuration not stated)", "activation": "-3.39%"},
      {"smiles": "COC(=O)Cc1c(C)c2ccc(OCC(=O)NCc3ccc4c(c3)OCO4)cc2oc1=O", "activation": "0.37%"},
      {"smiles": "COc1cccc(NC(=S)C(C#N)=C2N(C)c3ccccc3N2C)c1", "activation": "0.38%"},
      {"smiles": "Cc1ccc(NC(=O)Nc2cc(-c3ccccc3)nn2C)cc1Cl", "activation": "-13.2%"},
      {"smiles": "COc1ccc(C2CC(c3cccs3)=NN2c2ccccc2)cc1", "note": "(configuration not stated)", "activation": "-24.6%"},
      {"smiles": "COc1ccccc1CN(C)c1nnnn1-c1ccccc1", "activation": "9.63%"},
      {"smiles": "CCCN1CCN(C(=O)CCCNC(=O)c2ccc(Cl)cc2)CC1", "activation": "-2.14%"},
      {"smiles": "COCCNC(=S)Nc1cc(S(=O)(=O)N2CCOCC2)ccc1N1CCCCC1", "activation": "-18.3%"},
      {"smiles": "O=C(Nc1cccc2ccccc12)c1onc2c1CCCC2", "activation": "2.73%"},
      {"smiles": "COc1ccc(NC(=S)N2N=CCC2c2ccccc2)cc1", "note": "(configuration not stated)", "activation": "11.4%"},
      {"smiles": "C[C@@H]1CN([C@H](C)CO)C(=O)c2cc(NC(=O)NC3CCCCC3)ccc2O[C@H]1CN(C)S(C)(=O)=O", "activation": "-10.4%"},
      {"smiles": "COc1ccc(S(=O)(=O)N(CCCN2CCCC2=O)Cc2cc3c(C)ccc(C)c3[nH]c2=O)cc1", "activation": "-7.13%"},
      {"smiles": "ONC(=Nc1ccc(Cl)cc1)c1ccccc1Cl", "activation": "4.43%"},
      {"smiles": "COc1cc(CNCc2cccs2)cc(Br)c1OC", "activation": "2.29%"},
      {"smiles": "COC(=O)c1cc(OC)c(OC)cc1NC(=O)C1CCCO1", "note": "(configuration not stated)", "activation": "-0.83%"},
      {"smiles": "O=C(COC(=O)c1cccc(Cl)c1)NC(=O)NCc1ccccc1", "activation": "7.09%"},
      {"smiles": "O=P(c1cccs1)(c1cccs1)c1cccs1", "activation": "-8.39%"},
      {"smiles": "COc1ccc(/C=N/Nc2ccccc2C(=O)O)cc1", "activation": "1%"},
      {"smiles": "CN(C)/C=C(/C(=O)c1ccc(F)cc1)S(=O)(=O)c1ccc(F)cc1", "activation": "2.38%"}
    ]}
  ]
}
